Experimental data as given in ChEMBL document CHEMBL1145814, “Antiretroviral activity of semisynthetic derivatives of glycopeptide antibiotics” (J Med Chem, 2003).
In brackets after ≈: the same amount, converted by molar mass.

What was measured:
Mus musculus [1] = organism: Mus musculus; assay: Minimal inhibitory concentration required to cause a microscopic detectable alteration of C3H/3T3 embryo murine fibroblast cell morphology; assay type: functional
Summary of the method: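 Uninfected C3H/3T3 murine embryo fibroblast cultures were exposed to test compound and checked microscopically for changes in cell morphology. The MIC is the concentration causing a microscopically detectable alteration of morphology.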

CCRF-CEM = assay: Inhibitory concentration against proliferation of human T-lymphocytic (CEM) cells; assay type: functional, cell-based; settings: Homo sapiens, CCRF-CEM
Summary of the method: (§1)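 (5–7.5) × 10^4 cells per well were incubated with test compound at 37 °C in a humidified CO2 atmosphere. L1210 murine leukemia cells grew for 48 h, and CEM and Molt4/clone 8 human lymphocytes grew for 72 h. Cells were then counted with a Coulter counter. IC50 is the concentration inhibiting proliferation by 50%.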

[2] = system: Human immunodeficiency virus 2; assay: Concentration required to protect human T-lymphocytic cells against the cytopathogenicity of HIV-2; assay type: functional, organism-based; settings: Human immunodeficiency virus 2
[3] = system: Human immunodeficiency virus 1; assay: Effective concentration of compound required to protect human T-lymphocytic cells against the cytopathogenicity of HIV-1; assay type: functional, organism-based; settings: Human immunodeficiency virus 1
L1210 = assay: Inhibitory concentration of compound against proliferation of murine lukemia cells L1210 was determined; assay type: functional, cell-based; settings: Mus musculus; summary of the method: as §1
MOLT-4 = assay: Inhibitory concentration of compound against proliferation of human T-lymphocytic cells MOLT-4/C8 was determined; assay type: functional, cell-based; summary of the method: as §1
Mus musculus [4] = organism: Mus musculus; assay: Effective concentration of compound required to protect C3H/3T3 embryo murine fibroblasts against the MSV induced transformation; assay type: functional, organism-based; settings: Mus musculus, C3H/3T3
Summary of the method: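 Monolayer murine embryo fibroblast C3H/3T3 cultures were infected with Moloney murine sarcoma virus at 75 focus-forming units and cultured with test compound. Transformation was examined microscopically on day 6 postinfection. EC50 is the concentration protecting cells against MSV-induced transformation by 50%.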

SMILES	MIC (Mus musculus [1]) [µM]	IC50 (CCRF-CEM) [µM]	EC50 [2] [µM]	EC50 [3] [µM]	IC50 (L1210) [µM]	IC50 (MOLT-4) [µM]	EC50 (Mus musculus [4]) [µM]
CNC1C(=O)NC2Cc3ccc(cc3)Oc3cc4cc(c3O)Oc3ccc(cc3Cl)C(O)C3NC(=O)C(NC(=O)C4NC(=O)C(NC2=O)c2cc(cc(O)c2Cl)Oc2cc1ccc2O)c1ccc(O)c(c1)-c1c(O)cc(O)cc1[C@H](C(=O)O)NC3=O (stereo partly specified)	> 100	> 500	> 50	40	> 500	> 500	82
NC1Cc2ccc(c(Cl)c2)Oc2cc3cc(c2O)Oc2ccc(cc2Cl)C(O)C2NC(=O)C(NC(=O)C3NC(=O)C(c3cc(O)cc(Oc4cc(C5NC(=S)N(c6ccccc6)C5=O)ccc4O)c3)NC1=O)c1ccc(O)c(c1)-c1c(cc(O)c(CNC3C4CC5CC(C4)CC3C5)c1O)[C@H](C(=O)O)NC2=O (stereo partly specified)	> 100	242	17	13	73	> 250	2.9
CNC(=O)[C@@H]1NC(=O)C2NC(=O)C(NC(=O)C3NC(=O)C4NC(=O)C(Cc5ccc(c(Cl)c5)Oc5cc3cc(c5O)Oc3ccc(cc3Cl)C2O)NC(=O)C(N)c2ccc(O)c(c2)Oc2cc(O)cc4c2)c2ccc(O)c(c2)-c2c1cc(O)c(CNC1C3CC4CC(C3)CC1C4)c2O (stereo partly specified)	> 20	> 250	17	5	212	> 250	9.5
CCCCOc1ccc(CNC2C(Oc3c4cc5cc3Oc3ccc(cc3Cl)C(O)C3NC(=O)C(NC(=O)C5NC(=O)C5NC(=O)C(Cc6ccc(cc6)O4)NC(=O)C(N(C)Cc4ccc(OCCCC)cc4)c4ccc(O)c(c4)Oc4cc(O)c(Cl)c5c4)c4ccc(O)c(c4)-c4c(O)cc(O)cc4[C@H](C(=O)NCCCN(C)C)NC3=O)OC(C(=O)NCCCN(C)C)C(O)C2O)cc1 (stereo partly specified)	20 (≈ 37.6 µg/mL)	80	> 10	5	20	18	> 4
COC(=O)[C@@H]1NC(=O)C2NC(=O)C(NC(=O)C(N)c3cc(Oc4ccc(CC(NC(=O)OCc5ccccc5)C(=O)O)cc4Cl)c(O)c(c3)Oc3ccc(cc3Cl)C2O)c2ccc(O)c(c2)-c2c1cc(O)c(CNC1C3CC4CC(C3)CC1C4)c2O (stereo partly specified)	> 100	> 250	37	17	181	> 250	39
CCCCc1ccc(CNCc2c(O)cc3c(c2O)-c2cc(ccc2O)C2NC(=O)C4NC(=O)C5NC(=O)C(Cc6ccc(c(Cl)c6)Oc6cc4cc(c6O)Oc4ccc(cc4Cl)C(O)C(NC2=O)C(=O)N[C@H]3C(=O)NC)NC(=O)C(NC(=O)OC(C)(C)C)c2ccc(O)c(c2)Oc2cc(O)cc5c2)cc1 (stereo partly specified)	20 (≈ 29.7 µg/mL)	> 100	12	6	70	> 100	> 4
NC1C(=O)NC2Cc3ccc(c(Cl)c3)Oc3cc4cc(c3O)Oc3ccc(cc3Cl)C(O)C3NC(=O)C(NC(=O)C4NC(=O)C(NC2=O)c2cc(O)cc(c2)Oc2cc1ccc2O)c1ccc(O)c(c1)-c1c(O)cc(O)cc1[C@H](C(=O)O)NC3=O (stereo partly specified)	> 100	> 500	20	17	> 500	> 500	25
COC(=O)[C@H]1NC(=O)C2NC(=O)C(NC(=O)[C@@H]3NC(=O)[C@H]4NC(=O)[C@H](NC(=O)[C@H](N)c5ccc(O)c(c5)Oc5cc4cc(O)c5C)[C@H](O)c4ccc(cc4)Oc4cc3cc(c4OC3OC(CO[C@H]4O[C@H](C)[C@@H](O)[C@@H](O)[C@@H]4O)C(O)C(O)C3OC3OC(CO)C(O)C(O)C3OC3OCC(O)C(O)C3O)Oc3ccc(cc3)[C@H]2O[C@@H]2C[C@@H](N)[C@@H](O)[C@@H](C)O2)c2ccc(O)c(c2)-c2c(O[C@@H]3O[C@H](CO)[C@@H](O)[C@@H](O)[C@@H]3O)cc(O)cc21 (stereo partly specified)	> 100	> 500	> 250	> 250	> 500	> 500	> 100
